Measured values published in article PMC13201524 (Journal of structural biology, 2025).
Residue numbers refer to the chain shown, from its start. Names and notes keep the numbering of the source. “Also recorded” adds a separate entry of the source. Read-outs that look alike come from different tables or passages of the source. One block for each molecule: values may come before it.

Key:
[1] = biological target: T1, mScn (Mus musculus, UniProt P11672); test: 1H-15N Trosy HSQC NMR screening and titration on mScn; assay type: binding; settings: FDA-approved drugs library and Vanderbilt discovery library; peak shifts of mScn
T1 sequence (P11672 with tags, fused parts or gaps): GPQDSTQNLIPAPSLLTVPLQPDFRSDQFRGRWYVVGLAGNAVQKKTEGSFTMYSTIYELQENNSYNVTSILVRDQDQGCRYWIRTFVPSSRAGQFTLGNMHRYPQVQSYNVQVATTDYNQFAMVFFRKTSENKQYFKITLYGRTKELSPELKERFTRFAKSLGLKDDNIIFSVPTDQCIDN
In short: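 15N-labelled mScn was expressed in E. coli BL21(DE3) as a 6His-GB1 fusion, and the GB1 tag was cleaved with HRV3C. Screening used pools of 12 compounds (1 μl each of 10 mM DMSO stock) with 20 μM mScn in 100 mM sodium phosphate pH 6.0, 5 vol% D2O and 2 vol% DMSO. Hits were re-tested singly, then titrated with 50 μM mScn (5 vol% DMSO) at protein:ligand ratios from 1:0 to 1:10.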

[2] = ref Gleiter and Mörike, 2002; Buter et al., 1999; cited from earlier work
[3] = ref Gleiter and Mörike, 2002; Buter et al., 1999; cited from earlier work; remark: listed apart in the source
[4] = biological target: hScn; settings: read-out: binding affinity; ref Goetz et al., 2002; Hohlbaum et al., 2018; cited from earlier work
[5] = Isothermal titration calorimetry; assay type: binding
In short: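 Monomeric hScn C87S (and mutants) was expressed in E. coli on M9 medium and purified by Ni-NTA and size exclusion. The protein sat in the cell and the test compound in the syringe, both in matched 100 mM sodium phosphate pH 6.0 with 2% DMSO. Runs were at 25°C and 750 rpm: a 0.4 μL first injection, then at least 19 injections of 2 μL spaced 150 s. A ligand-into-buffer reference titration was run.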

Molecule: CCOc1nc2cccc(C(=O)O)c2n1Cc1ccc(-c2ccccc2-c2nnn[nH]2)cc1 [candesartan]
NMR screening / titration result in words [1]: tightest binding; also recorded: medium to low affinity | maximal plasma concentration [2]: around 0.227 μM | plasma protein binding [3]: exceeding 99%

Molecule: O=C(N[C@H]1COC(=O)[C@@H](NC(=O)c2cccc(O)c2O)COC(=O)[C@@H](NC(=O)c2cccc(O)c2O)COC1=O)c1cccc(O)c1O [enterobactin]
Kd [4]: 0.41 ± 0.11 nM

B1: Y138A: hScn_C87S point mutant, best performing loss of binding mutant (protein, UniProt P80188 21-198, looked up, variant C87S Y138A)
Neutrophil …: QDSTSDLIPAPPLSKVPLQQNFQDNQFQGKWYVVGLAGNAILREDKDPQKMYATIYELKEDKSYNVTSVLFRKKKCDYWIRTFVPGSQPGEFTLGNIKSYPGLTSYLVRVVSTNYNQHAMVFFKKVSQNREYFKITLAGRTKELTSELKENFIRFSKSLGLPENHIVFPVPIDQCIDG
increase of KD (decrease in binding affinity) compared to wild type ([5]; ITC, candesartan): fivefold

The remaining lines, values ahead:

NMR screening / titration result in words [1]: identified hits
Molecule: CCOc1nc2cccc(C(=O)O)c2n1Cc1ccc(-c2ccccc2-c2nc(=O)o[nH]2)cc1 [azilsartan]

NMR screening / titration result in words [1]: identified hits
Molecule: CCCCC(=O)N(Cc1ccc(-c2ccccc2-c2nnn[nH]2)cc1)[C@H](C(=O)O)C(C)C [valsartan]

Kd ([5]; read-out: ITC KD1, first binding event, value in nM): 115 nM | Kd ([5]; read-out: ITC- KD2, second binding event): 3500 nM
B2: T54R: hScn_C87S point mutant, best performing gain of binding mutant (protein, UniProt P80188 21-198, looked up, variant C87S T54R)
Neutrophil …: B1 Neutrophil … with T54R, A138Y
